Columns and labels:
[1] = tested on: Vβ6+ CD4+ T cells in lung and BAL; assay: TCR Vβ6 expression on CD4+ T cells after BeO exposure; format: in vivo, HLA-DP2 Tg FVB/N mice
How it was run: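 HLA-DP2 Tg FVB/N mice, 6–8 weeks old, were anesthetized with isoflurane and given 100 μg BeO by oropharyngeal aspiration on days 0, 1, 2, 14, 15, 18 and 19, then sacrificed on day 21. BAL used three 0.5 ml PBS instillations, pooled from 20 mice. Lungs were collagenase-digested (1 mg/ml, 30 min, 37°C). Cells were stained with a seven-mAb anti-Vβ panel, and small versus blasting lymphocytes were gated by forward/side scatter.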

[2] = tested on: HLA-DP2 variants with substitutions at positions 26, 68 and 69 of the β-chain; format: cell-based, human
How it was run: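 Human AV22 and murine Vβ6⁺ transfectomas were given BeSO₄ presented by fibroblasts expressing wild-type HLA-DP2 or β-chain variants carrying alanine, glutamine or lysine at positions 26, 68 or 69. Be-induced IL-2 (pg/ml) was measured by ELISA.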

[3] = BAL cells pooled from 20 BeO-exposed HLA-DP2 Tg mice

Compound | frequency of CD4+ T cells expressing Vβ6, blasting (large forward scatter) T cells [1, 3] [%] | frequency of CD4+ T cells expressing Vβ6, small lymphocyte gate [1, 3] [%] | percentage of BAL CD4+ T cells expressing Vβ6 ([1]; BAL of BeO-exposed mice, overall value given in text, unexposed lung 11.1%) [%] | Be-induced IL-2 secretion with the EA68 HLA-DP2 β-chain variant ([2]; AV22 transfectoma (Figure 4B)) | Be-induced IL-2 secretion with amino acid substitutions at positions 26, 68 and 69 of the HLA-DP2 β-chain ([2]; human TCR AV22 and five murine T cell transfectomas, alanine, glutamine or lysine substitutions (Figure 4B))
[Be]=[O] [BeO, Be oxide] | 22.5 | 13.7 | 16.8 |  | 
O=S(=O)([O-])[O-].[Be+2] [BeSO4] |  |  |  | partial reduction in IL-2 secretion | abrogated Be-induced IL-2 secretion

— publication PMC4698108 (Mucosal immunology, 2015)
